ChEMBL document CHEMBL1212940, “Polyacetylenes from the roots of Polyalthia debilis” (2010)
Values after ≈ are worked out from the molar mass of the structure shown. Active and inactive are the calls of the source. No cut-off for these calls is given here.

Legend:
[1] = system: NCI-H187; assay: Cytotoxicity against human NCI-H187 cells; assay type: functional, cell-based
[2] = system: Plasmodium falciparum; assay: Antimalarial activity against Plasmodium falciparum; assay type: functional, organism-based
[3] = system: KB; assay: Cytotoxicity against human KB cells; assay type: functional, cell-based
[4] = system: BC1; assay: Cytotoxicity against human BC1 cells; assay type: functional, cell-based
[5] = system: Candida albicans; assay: Antifungal activity against Candida albicans; assay type: functional, organism-based
[6] = system: Mycobacterium tuberculosis; assay: Antimycobacterial activity against Mycobacterium tuberculosis H37Ra by microplate alamar blue assay; assay type: functional
In short: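 Whole-cell microplate Alamar Blue test of M. tuberculosis H37Ra, read out as MIC in µg/mL. Isoniazid and kanamycin sulfate served as reference drugs.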

With `CCCC/C=C\C#CC#CCCCCCCCCCCCC[C@H]1C[C@@H](CO)OC1=O` as the compound, how does the Activity [1] read?
Its Activity is “inactive”.

And the Activity [2]?
The Activity was “inactive”.

And the Activity [3]?
The Activity was “inactive”.

And the Activity [4]?
Its Activity is “inactive”.

And the Activity [5]?
The Activity was “inactive”.

Which results are given for `C=CCC/C=C\C#CC#CCCCCCCCCCC[C@H]1C[C@@H](CO)OC1=O`?
Activity [1]: inactive; Activity [2]: inactive; Activity [3]: inactive; Activity [4]: inactive; Activity [5]: inactive

With `C=CCCCCCCC#CCCCC[C@@H]1C[C@@H](CO)OC1=O` as the compound, how does the Activity [1] read?
Its Activity is “inactive”.

What about the Activity [2] of the same compound?
The Activity was “inactive”.

And the Activity [3]?
Its Activity is “inactive”.

What about the Activity [4] of the same compound?
Its Activity is “inactive”.

What about the Activity [5] of the same compound?
Its Activity is “inactive”.

How did the Activity [1] turn out when `CCCC/C=C/C#CC#CCCCCCCCCCC[C@H]1C[C@@H](CO)OC1=O` [DEBILISONE C] was run?
The Activity was “inactive”.

What about the Activity [2] of the same compound?
Its Activity is “inactive”.

And the Activity [3]?
The Activity was “inactive”.

What about the MIC [6] of the same compound?
Its MIC is 12.5 µg/mL (≈ 32.3 µM).

What about the Activity [4] of the same compound?
Its Activity is “inactive”.

What about the Activity [5] of the same compound?
The Activity was “inactive”.

Which results are given for `C=CCCCCCCC#CCCCCCCCCCC[C@@H]1C[C@@H](CO)OC1=O`?
Activity [1]: inactive; Activity [2]: inactive; Activity [3]: inactive; Activity [4]: inactive; Activity [5]: inactive

Which results are given for `C=CCC/C=C/C#CC#CCCCCCCCCCC[C@H]1C[C@@H](CO)OC1=O` [DEBILISONE E]?
Activity [1]: inactive; Activity [2]: inactive; Activity [3]: inactive; MIC [6]: 25 µg/mL (≈ 65 µM); Activity [4]: inactive; Activity [5]: inactive

With `CCCCCCC#CC#CCCCCCCCCCC[C@H]1C[C@@H](CO)OC1=O` as the compound, how does the Activity [1] read?
Its Activity is “inactive”.

And the Activity [2]?
Its Activity is “inactive”.

What about the Activity [3] of the same compound?
The Activity was “inactive”.

What about the Activity [4] of the same compound?
The Activity was “inactive”.

And the Activity [5]?
Its Activity is “inactive”.

With `CCCCC[C@H](O)C#CC#CCCCCCCCCCC[C@H]1C[C@@H](CO)OC1=O` [DEBILISONE B] as the compound, how does the Activity [1] read?
The Activity was “inactive”.

And the Activity [2]?
Its Activity is “inactive”.

And the Activity [3]?
The Activity was “inactive”.

And the MIC [6]?
Its MIC is 25 µg/mL (≈ 61.8 µM).

And the Activity [4]?
The Activity was “inactive”.

And the Activity [5]?
The Activity was “inactive”.
